# From PubChem
# HNF4A DNA FP = change in binding of human HNF4A to DNA, primary screen, biochemical, fluorescence polarization, FITC-DNA | 360,000 compounds, 0.3% hits | activity change, % at 10 µM | AID 1224865, 2016 | 1 h | Hepatocyte nuclear factor 4-alpha (Homo sapiens), P41235; in the data active = activity change above about 30%, passing the limit was not always enough
# Rpn11 block = Rpn11 (PSMD14) deubiquitinase inhibitors, primary screen, biochemical, fluorescence polarization, uHTS; 26S proteasome non-ATPase regulatory subunit 14 (Homo sapiens), O00487; human 26S proteasome, Ub4-pepOG fluorescence polarization; 20S core pre-blocked with epoxomicin; calls only at 20 µM; 360,000 compounds, 0.59% hits;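 active = inhibition at 20 µM, scaled to each plate's controls, above about 33%, limit read from the data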
# TPT1 inhibitor = Candida albicans TPT1 enzyme inhibitors, primary screen, biochemical, fluorescence polarization | tRNA 2'-phosphotransferase TPT1 (Candida albicans SC5314) | recombinant caTPT1, FP RNA substrate dephosphorylation | inhibition, % at 5 µM | 300,000 compounds, 0.81% hits;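 active = inhibition above the mean of all tested compounds plus 3 SD, set per screening campaign, cut at about 24% in these data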;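 note: plate controls were DMSO alone for no effect and ferristatin control at 100 nM for full effect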
# PKA-R1A activ = activators of PKA-R1A holoenzyme, primary screen, biochemical, fluorescence polarization, Cy5-IP20, bovine R1A, mouse PKAc. PKA-R1A dissociation; scaled: DMSO 0%, 113 µM cGMP 100%. activation, % at 11.4 µM. 340,000 compounds, 0.083% hits;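 active = percent activation above the mean of all tested compounds plus 3 SD, cut at about 19% in these data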;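 note: higher means more PKAc released from R1A so a rise in polarization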
# CSN inh = inhibitors of CSN-mediated cullin deneddylation, primary screen, biochemical, fluorescence polarization, uHTS | COP9 signalosome complex subunit 5 (Homo sapiens), Q92905 | Purified CSN, SCF-Nedd8-OG deneddylation | inhibition, % at 12.5 µM | 360,000 compounds, 0.38% hits | AID 651999, 2013;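 active = pattern-corrected inhibition above about 35%, with an unprinted fluorescence ratio check between 0.5 and 1.5, limit read from the data, passing the limit was not always enough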;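 note: 0% = enzyme with substrate and 100% = substrate without enzyme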
#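 assay system = purified human Csn5 enzyme expressed in HEK293T cells | amount = 0.24 nM enzyme | buffer or medium = Tris/NaCl/DTT buffer, pH 7.5 | reagent = 10 nM SCFSkp2-Nedd8OG | compound = one concentration, 12.5 µM, 0.25% DMSO | times = 90 min reaction at room temperature | signal = FP | read-out basis = % inhibition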
# PKA-R2B activ = activators of PKA-R2B holoenzyme, primary screen, biochemical, fluorescence polarization, Cy5-IP20, human; PKA-R2B holoenzyme dissociation; R2B truncated from residue 108, S112A mutant; 0% DMSO only, 100% 113 µM cGMP; activation, % at 11.4 µM; 340,000 compounds, 0.079% hits;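 active = activation above a cutoff set at the mean over all compounds plus 3 SD, cut at about 18% in these data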;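 note: higher means more holoenzyme dissociation and a rise in polarization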
# Target sequence (P31323 whole entry, looked up, other chains not shown, the tested form may be a part): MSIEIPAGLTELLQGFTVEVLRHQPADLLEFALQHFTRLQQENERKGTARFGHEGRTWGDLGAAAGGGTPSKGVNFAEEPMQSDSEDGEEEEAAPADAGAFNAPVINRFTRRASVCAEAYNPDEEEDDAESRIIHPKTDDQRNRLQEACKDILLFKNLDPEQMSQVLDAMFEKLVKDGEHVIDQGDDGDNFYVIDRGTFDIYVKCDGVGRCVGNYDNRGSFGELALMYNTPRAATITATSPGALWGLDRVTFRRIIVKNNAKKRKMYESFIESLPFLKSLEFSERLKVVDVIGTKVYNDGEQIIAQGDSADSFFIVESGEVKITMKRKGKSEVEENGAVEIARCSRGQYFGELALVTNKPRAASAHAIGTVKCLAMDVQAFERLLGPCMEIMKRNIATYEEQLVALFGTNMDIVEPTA
# R2B FP artifact = fluorescence polarization artefacts, biochemical, artefact control for PKA-R2B activator project; shares compounds with PKA-R2B activ; FP artifact counterscreen; activation, % at 11.4 µM; 270 compounds, 6% hits; AID 504796, 2011; in the data active = activation above about 20%;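 note: Cy5 labelled IP20 peptide probe with compound but no PKA protein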
# PKA-R2B act conf = activators of PKA-R2B holoenzyme, confirmation, biochemical, fluorescence polarization, human; shares compounds with PKA-R2B activ; PKA-R2B complex, activation; activation, % at 11.4 µM; 270 compounds, 9% hits; in the data active = activation above about 19%
# Target sequence (P31323 whole entry, looked up): as the sequence (P31323 whole entry, looked up, other chains not shown, the tested form may be a part) above
# The depositor's hits bear a star; i = inactive; · = no result given. An excerpt weighted towards active compounds, which were near 1.6% of everything screened.
SMILES,HNF4A DNA FP,Rpn11 block,TPT1 inhibitor,PKA-R1A activ,CSN inh,PKA-R2B activ,R2B FP artifact,PKA-R2B act conf
COc1ccccc1NC(=O)C1CCN(C(=O)C2CC(=O)N(c3ccc(C)cc3)C2)CC1 (stereo unspecified),-1,i,0,5,5,20*,6,4
CN1C(=O)N(CC(=O)c2ccc3c(c2)OCO3)C(=O)C12CCCCC2,1,i,·,-2,-3,-2,·,·
COc1ccc(NC(=O)Nc2ccc3c(c2)C(=O)N([C@H](C)CO)C[C@H](C)[C@@H](CN(C)C(=O)Nc2ccc(C(F)(F)F)cc2)O3)cc1,2,i,·,-6,20,19*,1,-3
O=C(CCSCCC(=O)NCC1CCCO1)NCC1CCCO1 (stereo unspecified),-1,i,-3,-2,2,20*,4,0
COCC(C)n1c(C)cc(C(=O)COC(=O)c2c(C)nn(-c3ccccc3)c2C)c1C (stereo unspecified),1,i,0,1,1,-13,·,·
O=C(c1ccc(Cl)cc1)N1CCC(C(=O)N2CCCc3ccccc32)CC1,-1,i,2,-11,0,0,·,·
OC(CCCN1CCC(O)(c2ccc(Cl)cc2)CC1)c1ccc(F)cc1 (stereo unspecified),0,i,0,2,-2,19*,6,2
C=CCN(CCNP(=O)(OCC)OCC)CP(=O)(OCC)OCC,1,i,-2,16,-2,20*,4,0
COC(=O)Cc1cnc(NC(=O)C2C3CCC(C3)C2C(=O)O)s1 (stereo unspecified),3,i,-1,4,-1,19*,2,4
O=C(NN=Cc1ccc(O)cc1)c1ccccc1NS(=O)(=O)c1cccs1,3,i,·,11,-4,6,·,·
O=C(COC(=O)COc1ccc(Cl)cc1)Nc1ccc2c(c1)OCCO2,-2,i,·,1,-1,19*,3,4
Clc1cccc(N/N=C/c2ccc(N3CCOCC3)s2)c1,2,i,9,7,-7,21*,6,-1
COc1ccc(C(=O)N2CCCC(Nc3ccc(C(C)C)cc3)C2)c(OC)n1 (stereo unspecified),-4,i,-6,-1,1,8,·,·
Cc1ccsc1CNC12CC3CC(CC(C3)C1)C2,0,i,1,-13,-4,21*,2,4
Cc1cccc(C)c1NC(=O)C(NC=O)c1ccc(N(C)C)cc1 (stereo unspecified),3,i,-1,9,-2,20*,-4,-1
COCCNC(=O)c1cc(-c2ccc3c(c2)OCO3)on1,-2,i,6,7,4,18*,-2,1
Cc1nnc2n(c1=O)N=C(c1ccc(Cl)cc1)CS2,-1,i,1,-1,6,-5,·,·
COc1ccc(-c2sc(C(=O)c3ccc(Cl)cc3Cl)cc2CC(=O)O)cc1,3,i,-5,1,-1,6,·,·
O=C(CCNS(=O)(=O)c1ccc(Br)cc1)NCc1cccs1,-1,i,-2,17,-1,-10,·,·
Nc1nnc(Cc2cccc(Br)c2)s1,-1,i,3,7,1,20*,1,-4
CN(C)CCCn1cnc2c(c1=N)C(c1ccccc1)c1ccc3ccccc3c1O2 (stereo unspecified),3,i,2,-4,1,22*,2,2
NC(=O)N=Nc1c(O)n(Cc2ccccc2)c2ccc(Br)cc12,0,i,·,-2,0,2,·,·
Cc1ccc(/C=N/NC(=O)CN2CCN(S(=O)(=O)c3ccc(Br)cc3)CC2)s1,2,i,0,-4,-16,-8,·,·
COc1cccc(-c2nnc3sc(-c4ccccc4)nn23)c1,4,i,-1,-4,1,7,·,·
Fc1ccccc1CSc1nnc2ccc(-c3ccncc3)nn12,4,i,-5,2,2,19*,2,4
SMILES,HNF4A DNA FP,Rpn11 block,TPT1 inhibitor,PKA-R1A activ,CSN inh,PKA-R2B activ,R2B FP artifact,PKA-R2B act conf
Cc1ccc(S(=O)(=O)N2CCN(c3ccc([N+](=O)[O-])cn3)CC2)cc1,0,i,3,-7,-1,-4,·,·
CC(=O)Nc1ccc(S(=O)(=O)NNC(=O)COc2cc(C)ccc2C(C)C)cc1,0,i,0,7,4,20*,3,0
COc1cc(/C=C2/C(=O)NN(c3ccc(Cl)c(Cl)c3)C2=O)cc([N+](=O)[O-])c1O,-2,i,13,5,3,-4,·,·
CS(=O)(=O)NCCCCCCNS(C)(=O)=O,2,i,-8,-11,-7,-9,·,·
CN(Cc1ccccc1)c1cc2c(c3c1ccn3C)C1CCC2O1 (stereo unspecified),3,i,·,·,3,·,·,·
COc1ccc(CC(=O)NNC2=Nc3cccc4cccc2c34)cc1OC,1,i,-3,-2,3,-5,·,·
Cc1ccc(S(=O)(=O)N2C[C@]3(O)C[C@@H]4C(=O)N(c5ccccc5)C(=O)[C@@H]4C[C@]3(OC(=O)NCC3CCCCC3)C2)cc1,0,i,·,-11,0,-4,·,·
O=C(/C=C/c1ccc([N+](=O)[O-])cc1)N1CCN(Cc2ccccc2)CC1,3,i,-1,-9,-4,-1,·,·
O=C(Nc1ccc(C(=O)O)cc1)/C(=C\c1ccco1)NC(=O)c1ccc(Br)cc1,0,i,·,0,7,24*,4,1
COc1cccc(CC(NC(C)=O)C(=O)NC2CCN(C(=O)c3ccncc3)CC2)c1OC (stereo unspecified),1,i,·,-5,-1,19*,6,2
CCN1CCCC1CN(Cc1cc2cc(C)ccc2[nH]c1=O)C(=O)Nc1ccccc1OC (stereo unspecified),4,i,10,0,2,19*,1,2
